In ChEMBL document CHEMBL3227925, “Structure-activity relationship in a new series of atropine analogues. 1. N,N'-Disubstituted 6,7-diazabicyclo[3.2.2]nonane derivatives” (J Med Chem, 1979):
Counter-ions that a name gives are not always drawn. The source made the active and inactive calls. The calls are words filed in the database; no cut-off is given here.

How the values were obtained:
[1] = Antagonist activity at muscarinic acetylcholine receptor in guinea pig ileum assessed as inhibition of acetylcholine-induced contraction; assay type: tissue-based, Cavia porcellus
Method in brief: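 Ileum segments (~2 cm) from freshly killed guinea pigs in a 10-mL organ bath of Tyrode solution at 37 °C, air-bubbled. Isotonic contractions recorded. Acetylcholine dose-response curves run without and with antagonist. Affinity constants calculated from the dose ratio. Values are means of two to four separate experiments ± SD.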

[2] = Toxicity in ip dosed mouse; assay type: organism-based; details: in vivo
Method in brief: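 Preliminary LD50 determination in mice given the drugs intraperitoneally.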

[3] = species on record: Cavia porcellus; experiment: Competitive antagonist activity at muscarinic acetylcholine receptor in guinea pig ileum assessed as inhibition of acetylcholine-induced contraction at 1X10'-8 M; assay type: tissue-based
Method in brief: (§1)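 Guinea pig ileum (~2 cm, freshly killed animals) in a 10-mL Tyrode bath at 37 °C, air-bubbled, isotonic lever recording. Acetylcholine dose-response curves recorded alone and with antagonist present at a single fixed concentration (1×10^-8 or 1.1×10^-8 M). The curves were compared for shift.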

[4] = Displacement of [3H]4-NMPB from muscarinic acetylcholine receptor in mouse brain; assay type: tissue-based
[5] = species on record: Cavia porcellus; experiment: Competitive antagonist activity at muscarinic acetylcholine receptor in guinea pig ileum assessed as inhibition of acetylcholine-induced contraction at 1.1X10'-8 M; assay type: tissue-based; method in brief: as §1

| SMILES | Kd [1] | further results |
| --- | --- | --- |
| CN1[C@@H]2CC[C@@H](C[C@H](OC(=O)C(CO)c3ccccc3)C2)N1C (stereo not given in full) | 0.091 nM |  |
| CN1[C@@H]2CC[C@@H](C[C@H](OC(=O)C(CO)c3ccccc3)C2)N1C (stereo in doubt; 1) | 1.7 nM | LD50 [2]: 150 mg/kg |
| CN1[C@@H]2CC[C@@H](C[C@H](OC(=O)C(CO)c3ccccc3)C2)N1C (stereo in doubt; 2) [listing 1 of 2 here] | 0.066 nM |  |
| CN1[C@@H]2CC[C@@H](C[C@H](OC(=O)C(CO)c3ccccc3)C2)N1C (stereo in doubt; 2) [listing 2 of 2 here] |  | inhibition [3]: Active |
| CN1[C@@H]2CC[C@@H](C[C@H](OC(=O)C(CO)c3ccccc3)C2)N1C (stereo in doubt; 4) | 170 nM |  |
| CN1[C@@H]2CC[C@@H](C[C@H](OC(=O)C(CO)c3ccccc3)C2)N1C (stereo in doubt; 5) [listing 1 of 2 here] | 1.6 nM | Kd [4]: 2.1 nM |
| CN1[C@@H]2CC[C@@H](C[C@H](OC(=O)C(CO)c3ccccc3)C2)N1C (stereo in doubt; 5) [listing 2 of 2 here] |  | inhibition [5]: Active |
| CN1[C@@H]2CC[C@H]1C[C@@H](OC(=O)C(CO)c1ccccc1)C2 (stereo not given in full) [ATROPINE SULFATE] | 0.49 nM |  |
